ChEMBL document CHEMBL1157665, “Novel 4-thiazolidinone derivatives as potential antifungal and antibacterial drugs” (2010)
Values after ≈ are worked out from the molar mass of the structure shown.

Tests used:
Pseudomonas aeruginosa [1] = experiment: Antibacterial activity against Pseudomonas aeruginosa ATCC 27853 after 72 hrs by serial sub-cultivation method; format: functional; conditions: ATCC 27853, 72 h
Outline: (§1)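 MBC was found by serial sub-cultivation of 2 µl from the MIC wells into plates holding 100 µl broth per well, then incubation for 72 h. MBC is the lowest concentration with no visible growth, i.e. 99.5% killing of the original inoculum. Bacterial inoculum was 1.0 × 10^4 cfu per well in LB broth. Duplicate, repeated three times.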

Proteus mirabilis [2] = experiment: Antibacterial activity against Proteus mirabilis after 72 hrs by serial sub-cultivation method; format: functional; outline: as §1
Staphylococcus aureus [3] = experiment: Antibacterial activity against Staphylococcus aureus ATCC 6538 after 72 hrs by serial sub-cultivation method; format: functional; conditions: ATCC 6538, 72 h; outline: as §1
Aspergillus niger [4] = experiment: Antifungal activity against Aspergillus niger ATCC 6275 after 72 hrs by serial sub-cultivation method; format: functional; conditions: ATCC 6275, 72 h
Outline: (§2)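 MFC was found by serial sub-cultivation of 2 µl into plates holding 100 µl broth per well, then incubation 72 h at 28 °C. MFC is the lowest concentration with no visible growth, taken as 99.5% killing of the original inoculum. Spore inocula came from malt agar cultures washed with 0.85% saline and 0.1% Tween 80.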

Staphylococcus aureus [5] = experiment: Antibacterial activity against Staphylococcus aureus ATCC 6538 after 24 hrs; format: functional; conditions: ATCC 6538, 24 h
Outline: (§3)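 Broth microdilution MIC in 96-well plates. Compounds in LB broth with bacterial inoculum of 1.0 × 10^4 cfu per well, from suspensions adjusted with sterile saline to 1.0 × 10⁵ CFU/ml. Incubated 24 h at […] as printed. MIC taken as the lowest concentration with no visible growth under the binocular microscope. OD at 655 nm also read against blank. Streptomycin and ampicillin as positive controls. Duplicate, repeated three times.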

Proteus mirabilis [6] = experiment: Antibacterial activity against Proteus mirabilis after 24 hrs; format: functional; outline: as §3
Aspergillus fumigatus [7] = experiment: Antifungal activity against Aspergillus fumigatus plant isolate after 72 hrs by serial sub-cultivation method
Fulvia fulva [8] = experiment: Antifungal activity against Fulvia fulva TK 5318 after 72 hrs by serial dilution method; format: functional; conditions: TK 5318, 72 h
Outline: (§4)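 Fungi were kept on malt agar at 4 °C and sub-cultured monthly. Spores were washed off the agar with sterile 0.85% saline containing 0.1% Tween 80 (v/v). Modified microdilution in 96-well plates. MIC is the lowest concentration with no visible growth under the binocular microscope. Inoculum checked on malt agar for contamination and validity.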

Listeria monocytogenes [9] = experiment: Antibacterial activity against Listeria monocytogenes NCTC 7973 after 24 hrs; format: functional; conditions: NCTC 7973, 24 h; outline: as §3
Listeria monocytogenes [10] = experiment: Antibacterial activity against Listeria monocytogenes NCTC 7973 after 72 hrs by serial sub-cultivation method; format: functional; conditions: NCTC 7973, 72 h; outline: as §1
Micrococcus flavus [11] = experiment: Antibacterial activity against Micrococcus flavus ATCC 10240 after 24 hrs; format: functional; conditions: ATCC 10240, 24 h; outline: as §3
Escherichia coli [12] = experiment: Antibacterial activity against Escherichia coli ATCC 35210 after 72 hrs by serial sub-cultivation method; format: functional; conditions: ATCC 35210, 72 h; outline: as §1
Salmonella typhimurium [13] = experiment: Antibacterial activity against Salmonella Typhimurium ATCC 13311 after 24 hrs; format: functional, Salmonella enterica subsp. enterica serovar Typhimurium; conditions: Salmonella enterica, ATCC 13311, 24 h; outline: as §3
Bacillus cereus [14] = experiment: Antibacterial activity against Bacillus cereus clinical isolate after 72 hrs by serial sub-cultivation method; format: functional; outline: as §1
Micrococcus flavus [15] = experiment: Antibacterial activity against Micrococcus flavus ATCC 10240 after 72 hrs by serial sub-cultivation method; format: functional; conditions: ATCC 10240, 72 h; outline: as §1
Trichoderma viride [16] = experiment: Antifungal activity against Trichoderma viride IAM 5061 after 72 hrs by serial sub-cultivation method; format: functional; conditions: IAM 5061, 72 h; outline: as §2
Aspergillus flavus [17] = experiment: Antifungal activity against Aspergillus flavus ATCC 9643 after 72 hrs by serial dilution method; format: functional; conditions: ATCC 9643, 72 h; outline: as §4
Aspergillus versicolor [18] = experiment: Antifungal activity against Aspergillus versicolor ATCC 11730 after 72 hrs by serial sub-cultivation method; format: functional; conditions: ATCC 11730, 72 h; outline: as §2
Penicillium ochrochloron [19] = experiment: Antifungal activity against Penicillium ochrochloron ATCC 9112 after 72 hrs by serial sub-cultivation method; format: functional; conditions: ATCC 9112, 72 h; outline: as §2
Trichoderma viride [20] = experiment: Antifungal activity against Trichoderma viride IAM 5061 after 72 hrs by serial dilution method; format: functional; conditions: IAM 5061, 72 h; outline: as §4
Aspergillus versicolor [21] = experiment: Antifungal activity against Aspergillus versicolor ATCC 11730 after 72 hrs by serial dilution method; format: functional; conditions: ATCC 11730, 72 h; outline: as §4
Aspergillus niger [22] = experiment: Antifungal activity against Aspergillus niger ATCC 6275 after 72 hrs by serial dilution method; format: functional; conditions: ATCC 6275, 72 h; outline: as §4
Salmonella typhimurium [23] = experiment: Antibacterial activity against Salmonella Typhimurium ATCC 13311 after 72 hrs by serial sub-cultivation method; format: functional, Salmonella enterica subsp. enterica serovar Typhimurium; conditions: Salmonella enterica, ATCC 13311, 72 h; outline: as §1
Escherichia coli [24] = experiment: Antibacterial activity against Escherichia coli ATCC 35210 after 24 hrs; format: functional; conditions: ATCC 35210, 24 h; outline: as §3
Talaromyces funiculosus [25] = experiment: Antifungal activity against Penicillium funiculosum ATCC 36839 after 72 hrs by serial sub-cultivation method; format: functional; conditions: ATCC 36839, 72 h; outline: as §2
Pseudomonas aeruginosa [26] = experiment: Antibacterial activity against Pseudomonas aeruginosa ATCC 27853 after 24 hrs; format: functional; conditions: ATCC 27853, 24 h; outline: as §3
Talaromyces funiculosus [27] = experiment: Antifungal activity against Penicillium funiculosum ATCC 36839 after 72 hrs by serial dilution method; format: functional; conditions: ATCC 36839, 72 h; outline: as §4
Aspergillus flavus [28] = experiment: Antifungal activity against Aspergillus flavus ATCC 9643 after 72 hrs by serial sub-cultivation method; format: functional; conditions: ATCC 9643, 72 h; outline: as §2
Penicillium ochrochloron [29] = experiment: Antifungal activity against Penicillium ochrochloron ATCC 9112 after 72 hrs by serial dilution method; format: functional; conditions: ATCC 9112, 72 h; outline: as §4
Aspergillus fumigatus [30] = experiment: Antifungal activity against Aspergillus fumigatus plant isolate after 72 hrs by serial dilution method
Fulvia fulva [31] = experiment: Antifungal activity against Fulvia fulva TK 5318 after 72 hrs by serial sub-cultivation method; format: functional; conditions: TK 5318, 72 h; outline: as §2
Bacillus cereus [32] = experiment: Antibacterial activity against Bacillus cereus clinical isolate after 24 hrs; format: functional; outline: as §3

| Structure (SMILES) | MBC (Pseudomonas aeruginosa [1]) [µM] | MBC (Proteus mirabilis [2]) [µM] | MBC (Staphylococcus aureus [3]) [µM] | MFC (Aspergillus niger [4]) [µM] | MIC (Staphylococcus aureus [5]) [µM] | MIC (Proteus mirabilis [6]) [µM] | MFC (Aspergillus fumigatus [7]) [µM] | MIC (Fulvia fulva [8]) [µM] | MIC (Listeria monocytogenes [9]) [µM] | MBC (Listeria monocytogenes [10]) [µM] | MIC (Micrococcus flavus [11]) [µM] | MBC (Escherichia coli [12]) [µM] | MIC (Salmonella typhimurium [13]) [µM] | MBC (Bacillus cereus [14]) [µM] | MBC (Micrococcus flavus [15]) [µM] | MFC (Trichoderma viride [16]) [µM] | MIC (Aspergillus flavus [17]) [µM] | MFC (Aspergillus versicolor [18]) [µM] | MFC (Penicillium ochrochloron [19]) [µM] | MIC (Trichoderma viride [20]) [µM] | further results |
| --- | --- | --- | --- | --- | --- | --- | --- | --- | --- | --- | --- | --- | --- | --- | --- | --- | --- | --- | --- | --- | --- |
| O=C1N/C(=N/c2nc(C34CC5CC(CC(C5)C3)C4)cs2)S/C1=C\c1ccccc1Cl | 43.8 (≈ 20 µg/mL) | 63.7 (≈ 29 µg/mL) | 43.8 (≈ 20 µg/mL) | 21.9 (≈ 9.99 µg/mL) | 21.9 (≈ 9.99 µg/mL) | 43.8 (≈ 20 µg/mL) | 21.9 (≈ 9.99 µg/mL) | 11 (≈ 5.02 µg/mL) | 21.9 (≈ 9.99 µg/mL) | 43.8 (≈ 20 µg/mL) | 16.4 (≈ 7.48 µg/mL) | 43.8 (≈ 20 µg/mL) | 21.9 (≈ 9.99 µg/mL) | 43.8 (≈ 20 µg/mL) | 23.8 (≈ 10.9 µg/mL) | 21.9 (≈ 9.99 µg/mL) | 11 (≈ 5.02 µg/mL) | 21.9 (≈ 9.99 µg/mL) | 21.9 (≈ 9.99 µg/mL) | 11 (≈ 5.02 µg/mL) | MIC (Aspergillus versicolor [21]): 16.4 µM (≈ 7.48 µg/mL); MIC (Aspergillus niger [22]): 11 µM (≈ 5.02 µg/mL); MBC (Salmonella typhimurium [23]): 43.8 µM (≈ 20 µg/mL); MIC (Escherichia coli [24]): 21.9 µM (≈ 9.99 µg/mL); MFC (Talaromyces funiculosus [25]): 32.3 µM (≈ 14.7 µg/mL); MIC (Pseudomonas aeruginosa [26]): 21.9 µM (≈ 9.99 µg/mL); MIC (Talaromyces funiculosus [27]): 21.9 µM (≈ 9.99 µg/mL); MFC (Aspergillus flavus [28]): 21.9 µM (≈ 9.99 µg/mL); MIC (Penicillium ochrochloron [29]): 11 µM (≈ 5.02 µg/mL); MIC (Aspergillus fumigatus [30]): 16.4 µM (≈ 7.48 µg/mL); MFC (Fulvia fulva [31]): 16.4 µM (≈ 7.48 µg/mL); MIC (Bacillus cereus [32]): 21.9 µM (≈ 9.99 µg/mL) |
| O=C1N/C(=N/c2nc(C34CC5CC(CC(C5)C3)C4)cs2)S/C1=C\c1ccc(Cl)cc1 | 43.8 (≈ 20 µg/mL) | 65.7 (≈ 30 µg/mL) | 43.8 (≈ 20 µg/mL) | 21.9 (≈ 9.99 µg/mL) | 21.9 (≈ 9.99 µg/mL) | 43.8 (≈ 20 µg/mL) | 21.9 (≈ 9.99 µg/mL) | 11 (≈ 5.02 µg/mL) | 21.9 (≈ 9.99 µg/mL) | 43.8 (≈ 20 µg/mL) | 11 (≈ 5.02 µg/mL) | 43.8 (≈ 20 µg/mL) | 21.9 (≈ 9.99 µg/mL) | 21.9 (≈ 9.99 µg/mL) | 21.9 (≈ 9.99 µg/mL) | 16.4 (≈ 7.48 µg/mL) | 11 (≈ 5.02 µg/mL) | 21.9 (≈ 9.99 µg/mL) | 21.9 (≈ 9.99 µg/mL) | 11 (≈ 5.02 µg/mL) | MIC (Aspergillus versicolor [21]): 16.4 µM (≈ 7.48 µg/mL); MIC (Aspergillus niger [22]): 11 µM (≈ 5.02 µg/mL); MBC (Salmonella typhimurium [23]): 43.8 µM (≈ 20 µg/mL); MIC (Escherichia coli [24]): 21.9 µM (≈ 9.99 µg/mL); MFC (Talaromyces funiculosus [25]): 21.9 µM (≈ 9.99 µg/mL); MIC (Pseudomonas aeruginosa [26]): 21.9 µM (≈ 9.99 µg/mL); MIC (Talaromyces funiculosus [27]): 11 µM (≈ 5.02 µg/mL); MFC (Aspergillus flavus [28]): 21.9 µM (≈ 9.99 µg/mL); MIC (Penicillium ochrochloron [29]): 16.4 µM (≈ 7.48 µg/mL); MIC (Aspergillus fumigatus [30]): 11 µM (≈ 5.02 µg/mL); MFC (Fulvia fulva [31]): 16.4 µM (≈ 7.48 µg/mL); MIC (Bacillus cereus [32]): 16.4 µM (≈ 7.48 µg/mL) |
| O=C1N/C(=N/c2nc(C34CC5CC(CC(C5)C3)C4)cs2)S/C1=C\c1cccc(Cl)c1 | 43.8 (≈ 20 µg/mL) | 65.7 (≈ 30 µg/mL) | 43.8 (≈ 20 µg/mL) | 21.9 (≈ 9.99 µg/mL) | 16.4 (≈ 7.48 µg/mL) | 43.8 (≈ 20 µg/mL) | 21.9 (≈ 9.99 µg/mL) | 16.4 (≈ 7.48 µg/mL) | 21.9 (≈ 9.99 µg/mL) | 43.8 (≈ 20 µg/mL) | 11 (≈ 5.02 µg/mL) | 43.8 (≈ 20 µg/mL) | 21.9 (≈ 9.99 µg/mL) | 21.9 (≈ 9.99 µg/mL) | 21.9 (≈ 9.99 µg/mL) | 21.9 (≈ 9.99 µg/mL) | 16.4 (≈ 7.48 µg/mL) | 21.9 (≈ 9.99 µg/mL) | 11 (≈ 5.02 µg/mL) | 11 (≈ 5.02 µg/mL) | MIC (Aspergillus versicolor [21]): 11 µM (≈ 5.02 µg/mL); MIC (Aspergillus niger [22]): 11 µM (≈ 5.02 µg/mL); MBC (Salmonella typhimurium [23]): 43.8 µM (≈ 20 µg/mL); MIC (Escherichia coli [24]): 21.9 µM (≈ 9.99 µg/mL); MFC (Talaromyces funiculosus [25]): 21.9 µM (≈ 9.99 µg/mL); MIC (Pseudomonas aeruginosa [26]): 21.9 µM (≈ 9.99 µg/mL); MIC (Talaromyces funiculosus [27]): 21.9 µM (≈ 9.99 µg/mL); MFC (Aspergillus flavus [28]): 21.9 µM (≈ 9.99 µg/mL); MIC (Penicillium ochrochloron [29]): 5.5 µM (≈ 2.51 µg/mL); MIC (Aspergillus fumigatus [30]): 11 µM (≈ 5.02 µg/mL); MFC (Fulvia fulva [31]): 21.9 µM (≈ 9.99 µg/mL); MIC (Bacillus cereus [32]): 16.4 µM (≈ 7.48 µg/mL) |
